# From PubChem BioAssay
# A selection: hits, their analogues and other compounds. The true share with any hit is near 2.6%.
# Cl transport mod = KCC2 (human) Cl- transport modulation | Q9H2X9 | KCC2 cells, thallium flux FluoZin-2 fluorescence | B-score of Tl+ flux slope (higher = more flux/activation; lower = inhibition) at 10 µM | 190,000 compounds, 2.2% hits;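 active means thallium flux slope and its plate-corrected score both differing from the plate sample mean at a set confidence after two filtering rounds, in either direction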;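 further: slope of fluorescence scaled to starting intensity during 10 to 20 s after thallium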
# CHT allo act = human CHT allosteric activation; B-score at 10 µM; 310,000 compounds, 0.49% hits; CHT-expressing cells, membrane potential dye, choline EC20; hits give high values; LV-AA mutant CHT in HEK293 cells; Q9GZV3;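 active means initial fluorescence not abnormally high and integrated response B-score, plate-corrected, over 3 SD above library mean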
# Rad51 HR inh = blocks human Rad51 in homologous recombination | Q06609 | hRad51 DNA strand exchange, fluorescence dequenching | inhibition, % at 10 µM | 200,000 compounds, 0.085% hits | AID 1385;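 active means inhibition above 40% at the single screening dose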;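 further: 0% = DMSO control wells and 100% = blanks with heterologous ssDNA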
# Target sequence (Q06609 whole entry, looked up): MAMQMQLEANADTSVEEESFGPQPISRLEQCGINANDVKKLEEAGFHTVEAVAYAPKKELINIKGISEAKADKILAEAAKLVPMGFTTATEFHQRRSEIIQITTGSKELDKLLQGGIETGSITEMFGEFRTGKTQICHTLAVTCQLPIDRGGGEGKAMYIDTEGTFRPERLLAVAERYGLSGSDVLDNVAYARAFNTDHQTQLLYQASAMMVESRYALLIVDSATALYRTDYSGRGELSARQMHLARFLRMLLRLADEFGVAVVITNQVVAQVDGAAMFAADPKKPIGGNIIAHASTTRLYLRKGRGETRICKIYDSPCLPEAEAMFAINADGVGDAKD
#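 Material: Human Rad51 nucleoprotein filaments preassembled on unlabelled ssDNA | Also added: Labelled 47-mer dsDNA for strand exchange | Dosing: Single dose, 10 µM final compound | Schedule: 30-min compound preincubation and 15-min exchange, both room temperature | Technique: Fluorescence dequenching at 485/520 nm | Measure: Percent inhibition relative to plate controls and blanks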
# CHT inh = inhibits the human high affinity choline transporter; Q9GZV3; 310,000 compounds, 0.86% hits; CHT-expressing cells, membrane potential dye, choline response; hits give low values; AID 488975; B-score at 10 µM;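 active means B-score over 3 SD under the library average, and starting fluorescence ratio not unusually high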;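 further: choline stimulus applied at its EC90 after an EC20 pre-addition; B-score computed on integrated fluorescence ratio after choline addition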
# CHT block conf = human CHT inhibition, confirmatory screen; 2,400 compounds, 70% hits; shares compounds with CHT inh; CHT activity remaining % of control (hits give low values), % at 10 µM; CHT-expressing cells, choline membrane potential dye; LV-to-AA substituted CHT, HEK293 cells;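 active means choline transporter activity left, mean of duplicates at 10 µM, below buffer-only control mean minus 3 SD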;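 further: depolarization triggered by choline at its EC90 following an EC20 pre-addition; 0% = hemicholinium-3 full block and 100% = buffer-only control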
# HEK293 CHT ctr = CHT inhibitor counter-screen hit in parental HEK293 cells. 2,400 compounds, 4% hits. membrane potential ratio readout (active if shifted either direction beyond buffer ±3SD; no single direction) at 10 µM. shares compounds with CHT inh. membrane potential dye, choline response; active = decrease or increase beyond buffer ±3SD. AID 493222;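 further: parental cells lack the transporter so any hit is non-specific; ratio is peak minus trough fluorescence over baseline after EC90 choline challenge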
# Numbers without * were called inactive; i = inactive; / = not tested or not shown.
SMILES,Cl transport mod,CHT allo act,Rad51 HR inh,CHT inh,CHT block conf,HEK293 CHT ctr
Cc1cccc(C(=O)NNC(=S)NC(=O)c2ccccc2)c1,/,i,/,-7.4*,41%*,i
NC(N)=N/N=C/c1ccc(Cl)c(Cl)c1,0.4,i,20,-5.4*,41%*,i
O=C(Cn1nc(C(F)(F)F)c2c1CCCC2)NC1CCCC1,-0.68,i,-2,-5.8*,52%*,i
Cc1nnc(SCc2cnc(-c3ccc(C(C)C)cc3)s2)n1C,/,i,-2,-12*,49%*,i
Cc1ccccc1NC(=O)c1cccc(NC(=O)CCC(=O)O)c1,1.1,i,0,i,/,/
CCC(Oc1ccccc1)C(=O)Nc1cc(C(F)(F)F)ccc1N1CCOCC1 (stereo unspecified),/,i,/,i,/,/
CCc1cc2c(NCc3ccco3)ncnc2s1,/,i,-3,-6.6*,50%*,i
Cc1ccc(C(=O)NC2CC(C)(C)NC(C)(C)C2)cc1S(=O)(=O)N1CCCCC1,/,i,/,i,/,/
COc1ccccc1C(CNC(=O)c1cccc(NS(=O)(=O)c2ccc(C)c(F)c2)c1)N1CCCC1 (stereo unspecified),/,i,/,-5.6*,15%*,i
Fc1ccccc1-c1csc(=Nc2cccnc2)n1CCCn1ccnc1,-0.61,i,-9,-6.8*,48%*,i
CN(C)c1nc(N(C)C)nc(N(C#N)CN2C(=O)c3ccccc3C2=O)n1,-0.025,i,-12,i,/,/
Cc1ccc(C)c(NCC(=O)NNC(=S)Nc2ccccc2)c1,0.49,i,-9,-6.2*,67%*,i
COC(=O)c1nc2ccc(N3CCOCC3)cc2c(C)c1C(=O)OC,-1.1,i,-12,-5.7*,i,i
O=C(CCCn1c(=S)[nH]c2cc3c(cc2c1=O)OCO3)NCc1ccco1,-0.01,i,4,i,/,/
CC1(C)CC2CC(C)(CN2c2ncnc3ccccc23)C1 (stereo unspecified),0.72,i,-2,-5.1*,48%*,i
CCCN(C(=O)c1cn(CC)c2nc(C)ccc2c1=O)c1c(N)n(Cc2ccccc2)c(=O)[nH]c1=O,0.64,i,-3,-5.3*,33%*,i
O=S(=O)(c1ccc2ccccc2c1)N(CC1CO1)c1ccccc1 (stereo unspecified),-2,i,-5,i,/,/
Cc1ccc(C(=O)NC2CCCCC2)cc1S(=O)(=O)N1CCCC1,/,i,/,-6*,61%*,i
CC(C)c1cc(C(=O)N2CCCC(CCC(=O)N3CCN(c4ccccn4)CC3)C2)no1 (stereo unspecified),-2,i,/,-6*,47%*,i
N#Cc1ccc(NC(=O)CCc2nc3ccccc3s2)cc1,-2.7,i,4,i,/,/
CC(C)(C)C(=O)NC(=S)Nc1cc(C(F)(F)F)ccc1N1CCOCC1,-0.0026,i,-4,-5*,i,i
C/C(=N\NC(=O)c1nnn(-c2nonc2N)c1COc1ccc(F)cc1)c1ccc(Cl)cc1,0.62,i,20,i,/,/
NC(=O)NNc1ncc(C(F)(F)F)cc1Cl,1.5,i,4,i,/,/
Cc1ccc(NS(=O)(=O)c2cccc(C(=O)NCC(c3ccco3)N3CCCCC3)c2)cc1 (stereo unspecified),/,i,/,-13*,2.4%*,i
O=C(NNc1nc(-c2ccccc2)cs1)c1ccc(F)cc1,-3.3,i,4,-5.2*,71%*,i
SMILES,Cl transport mod,CHT allo act,Rad51 HR inh,CHT inh,CHT block conf,HEK293 CHT ctr
Cc1cccc(C)c1-n1nnnc1C(C)(C)N1CCN(N=O)CC1,-0.14,i,-7,-7.2*,i,i
COCn1ccnc1C(O)(c1ccc(OC)cc1)c1ccc(OC)cc1,0.12,i,-5,i,/,/
Cc1cccc(C(=O)NNC(=S)NC(=O)c2cccs2)c1,/,i,/,-7.5*,29%*,i
O=C(O)/C(=C\c1ccc(-c2ccccc2[N+](=O)[O-])o1)c1ccccc1,/,i,/,-5.6*,i,i
COc1ccc(N(C)S(=O)(=O)c2cccc(C(=O)NC3CCCCC3C)c2)cc1 (stereo unspecified),-0.81,i,-12,-5.5*,59%*,i
c1ccc(CN(Cc2ccco2)C(c2ccncc2)c2nnnn2C2CCCC2)cc1 (stereo unspecified),-1.6,i,3,i,/,/
O=C(Nc1nnc(SCc2ccc(F)cc2)s1)c1cccnc1Cl,-2,i,0,i,/,/
Cc1ccc(NC(=S)Nc2ccc3nc(-c4ccccn4)c(-c4ccccn4)nc3c2)cc1C,-0.68,i,-43,-5.3*,60%*,i
CCN1CCN(c2cc(C)c3cc(NC(=S)N4CCCCC4)ccc3n2)CC1,0.022,i,7,-6.7*,47%*,i
Cc1c(Br)c(C(F)(F)F)nn1CC(=O)NCc1ccco1,0.17,i,11,-7.7*,i,i
CCOC(=O)c1cnc2c(Cl)cccc2c1NCCN1CCOCC1,-0.64,i,-10,-5.8*,i,2.8*
COc1ccccc1OCc1nnc(SCC(=O)Nc2ccc(N3CCOCC3)cc2)n1C,/,i,/,i,/,/
CCCc1cc(=O)n2[nH]c(C)c(-c3ccccc3)c2n1,2.2,i,5,-5.8*,i,i
O=C(CSc1nc2c(c(=O)n1-c1ccc(Cl)cc1)SCC2)N1CCCC1,-2.1,i,-3,-6.8*,i,i
CCOC(=O)c1[nH]c2cc(OC)c(OC)cc2c1NC(=O)CN1CCN(c2ccc(OC)cc2)C(C)C1 (stereo unspecified),/,i,-5,i,/,/
CCOC(=O)c1cnc(-n2nc(C)cc2C)nc1N(CC)CC,-0.27,i,-5,i,/,/
O=C(O)COc1ccccc1/C=C1\SC(=Nc2ccc(F)cc2)N(c2ccc(F)cc2)C1=O,-1,i,4,i,/,/
O=C(CCCNC(=O)/C(=C\c1ccc(F)cc1)NC(=O)c1ccccc1)OCc1ccccc1,-2.1,i,-5,i,/,/
COc1ccccc1NC(=O)c1ccc(C(=O)c2ccccc2)o1,-1.1,i,25,-5*,i,i
CC1CCN(CCc2nc3cc(NS(=O)(=O)c4ccccc4)ccc3n2C)CC1,0.42,i,-2,-9.3*,37%*,i
COc1cc(/C=N/N2C(=O)c3ccccc3NC2(C)c2cccc([N+](=O)[O-])c2)cc(Br)c1O (stereo unspecified),/,i,6,i,/,/
CCCCN(CCCC)S(=O)(=O)c1ccc(NC(=O)c2ccc([N+](=O)[O-])cc2Cl)cc1,0,i,-9,-6.2*,70%*,i
COc1ccccc1NC(=S)NNC(=O)c1c(Cl)c(C)nn1C,0.06,i,1,i,/,/
CCOC(=O)c1cccc(NC(=O)CSc2nnc(C)n2Cc2ccccc2)c1,-2,i,2,-6.9*,66%*,i
CCOC(=O)c1c(C)n(C)c2ccc(OC)c(NC(=O)CN3CCSCC3)c12,1.7,i,-1,i,/,/
CCC(c1nnnn1Cc1ccc(F)cc1)N(CCCO)Cc1cc2cc3c(cc2[nH]c1=O)OCO3 (stereo unspecified),-0.51,i,-2,i,/,/
